Test results: paper PMC4363136 (Biochemical pharmacology, 2014)
Blank lines part the entries; values can stand above or below the molecule they belong to.

Columns and labels:
[1] = Pharmacokinetics after intravenous administration; type: in vivo, CD-1 mice
How it was run: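 Male CD-1 mice, fasted 3 h, received a single IV dose of test compound at 5 mg/kg in water. Blood was sampled sparsely from the retro-orbital plexus at 5 min–24 h into K2EDTA. Plasma was protein-precipitated with acetonitrile and 7-hydroxynoscapine internal standard, then quantified by positive-mode MRM LC-MS/MS (calibration 1 ng/mL–1 µg/mL). Non-compartmental analysis: linear-trapezoid AUC, CL and Vss from IV data, C0 back-extrapolated.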

MIA PaCa-2 cells = experiment: MTT cell proliferation assay, MIA PaCa-2; type: cell-based
How it was run: (§1)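 Cell lines were grown in medium with 10% FBS and 1% penicillin/streptomycin: PC-3 in RPMI; HeLa, MIA PaCa-2 and T24 in DMEM. Cells were seeded at 5×10^3 per well, attached overnight, then given test compound (0–500 µM, from PBS solution, diluted in medium) for 48 h. MTT was added for 4 h and formazan dissolved in DMSO. A570 was read. IC50 is the concentration giving 50% inhibition of proliferation.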

MAPs-rich tubulin = experiment: Light scattering assay of MAPs-rich tubulin polymerization; type: biochemical, goat; settings: 50 µM compound, 1 mg/ml MAPs-rich tubulin, 37°C, 400 nm
HeLa cells = experiment: MTT cell proliferation assay, HeLa; type: cell-based; settings: 48 h
How it was run: as §1

PC-3 cells [2] = experiment: Immunofluorescence confocal microscopy of spindle morphology; type: cell-based, human; settings: 12h and 24h
How it was run: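 PC-3 cells were grown on glass coverslips and exposed to test compound for 12 h or 24 h. Cells were fixed in −20 °C methanol for 10 min, then blocked in 2% BSA/PBS at 37 °C for 1 h. They were stained with anti-α- and anti-γ-tubulin (1:1000, 45 min, 37 °C) and Alexa Fluor 488/555 secondaries (1:1000, 45 min, 37 °C). DNA was stained with DAPI. Slides were mounted in antifade and imaged by confocal microscopy.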

[3] = Pharmacokinetics after oral administration; type: in vivo, CD-1 mice; settings: for Fold increase in F compared to Nos: oral 50 mg/kg
How it was run: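 Male CD-1 mice (3 per group), fasted 3 h, were dosed once by oral gavage at 50 mg/kg in water. Plasma was collected by sparse retro-orbital sampling at 5 min–24 h. Samples were acetonitrile-precipitated with internal standard and assayed by LC-MS/MS (1 ng/mL–1 µg/mL). Non-compartmental analysis: linear-trapezoid AUClast, Cmax taken as observed. F is dose-normalized oral AUClast over IV (5 mg/kg) AUClast.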

PC-3 cells [4] = experiment: MTT cell proliferation assay, PC-3; type: cell-based, human
How it was run: as §1

T24 bladder cancer cells = experiment: MTT cell proliferation assay, T24; type: cell-based
How it was run: as §1

MAPs rich tubulin = experiment: GTPase activity assay; type: biochemical, goat; settings: different concentrations of compound, 10 min
pure tubulin [5] = experiment: GTPase activity assay; type: biochemical, goat; settings: 50 µM compound, compared to control
pure tubulin [6] = experiment: Light scattering assay of pure tubulin polymerization; type: biochemical, goat; settings: 10 µM tubulin, 1M monosodium glutamate
[7] = oral gavage 50 mg/kg, CD-1 mice, plasma
[8] = male, CD-1, mouse, plasma, iv, 5 mg/kg
[9] = male, CD-1, mouse, plasma, po, 50 mg/kg

CL ([1]; IV 5 mg/kg, CD-1 mice): 512 mL/min/kg
VSS ([1]; IV 5 mg/kg, CD-1 mice): 23.81 L/kg
half-life ([1]; IV 5 mg/kg, CD-1 mice): 22.8 min
AUClast ([1]; IV 5 mg/kg, CD-1 mice, plasma): 145.41 ng·h/mL
C0 ([1]; back extrapolated concentration, IV 5 mg/kg, CD-1 mice, plasma): 259.39 ng/mL
IC50 (MIA PaCa-2 cells; MIA Paca-2, 48 h, MTT): 40 µM
IC50 (HeLa cells; MTT): 53 µM
Bioavailability F ([3]; dose normalized AUClast, oral 50 mg/kg vs IV 5 mg/kg, CD-1 mice): 11
Fold increase in F compared to Nos ([3]; CD-1 mice, 50 mg/kg): 0.9 fold
Tmax ([3]; oral gavage 50 mg/kg, CD-1 mice): 4.8 min
AUClast [3, 7]: 164 ng·h/mL
Cmax [3, 7]: 14 ± 7 ng/mL
IC50 (PC-3 cells [4]; PC-3 cells, 48 h, MTT): 29 µM
IC50 (T24 bladder cancer cells; T24, 48 h, MTT): 32 µM
SMILES: COc1ccc2c(c1OCCCCS(=O)(=O)O)C(=O)O[C@@H]2[C@H]1c2c(c(Br)c3c(c2OC)OCO3)CCN1C [Compound 8b, 4-(((S)-1-((R)-9-bromo-4-methoxy-6-methyl-5,6,7,8-tetrahydro-[1,3]dioxolo[4,5-g]isoquin-olin-5-yl)-5-methoxy-3-oxo-1,3-dihydroisobenzofuran-4-yl)oxy)butane-1-sulfonic acid]
Percent decrease in light scattering of MAP-tubulin (MAPs-rich tubulin): 68 ± 18%
spindle / mitotic phenotype (PC-3 cells [2]): induced a multipolar phenotype

AUC(0-t) [1, 8]: 133 ng·h/mL
C0 [1, 8]: 307 ng/mL
Vd [1, 8]: 18.4 L/kg
clearance [1, 8]: 584 mL/min/kg
half-life [1, 8]: 42 min
IC50 (MIA PaCa-2 cells; Homo sapiens, MIA PaCa-2, 48 h): 18 µM
IC50 (HeLa cells; Homo sapiens): 53 µM
AUC(0-t) [3, 9]: 240 ng·h/mL
Tmax [3, 9]: 4.8 min
bioavailability [3, 9]: 21%
Fold increase in F compared to Nos ([3]; CD-1 mice, 50 mg/kg): 1.7 fold
IC50 (PC-3 cells [4]; Homo sapiens, PC-3, 48 h): 55 µM
IC50 (T24 bladder cancer cells; 48 h): 4 µM
SMILES: COc1ccc2c(c1OCCCS(=O)(=O)O)C(=O)O[C@@H]2[C@H]1c2c(c(Br)c3c(c2OC)OCO3)CCN1C [Compound 8c, 3-(((S)-1-((R)-9-bromo-4-methoxy-6-methyl-5,6,7,8-tetrahydro-[1,3]dioxolo[4,5-g]isoquinolin-5-yl)-5-methoxy-3-oxo-1,3-dihydroisobenzofuran-4-yl)oxy)propane-1-sulfonic acid]
Percent decrease in light scattering of MAP-tubulin (MAPs-rich tubulin): 61 ± 21%
spindle / mitotic phenotype (PC-3 cells [2]): induced a multipolar phenotype

The next lines start with the molecule.

SMILES: COc1ccc2c(c1OC)C(=O)O[C@@H]2[C@H]1c2c(c(NCCC[N+](C)(C)C)c3c(c2OC)OCO3)CCN1C.[Br-] [Compound 4a, 3-(((R)-5-((S)-4,5-dimethoxy-3-oxo-1,3-dihydroisobenzofuran-1-yl)-4-methoxy-6-methyl-5,6,7,8-tetrahydro-[1,3]dioxolo[4,5-g]isoquinolin-9-yl)amino)-N,N,N-trimethylpropan-1-aminium bromide]
Percent decrease in light scattering of MAP-tubulin (MAPs-rich tubulin): 29 ± 5%

SMILES: COc1cc([C@@H]2c3cc4c(cc3[C@H](O)[C@H]3COC(=O)[C@H]23)OCO4)cc(OC)c1OC [podophyllotoxin]
change in GTPase activity of MAPs-rich tubulin (MAPs rich tubulin): decreased

SMILES: COc1ccc2c(c1OCCCS(=O)(=O)O)C(=O)O[C@@H]2[C@H]1c2c(cc3c(c2OC)OCO3)CCN1C [Compound 6c, 3-(((S)-5-methoxy-1-((R)-4-methoxy-6-methyl-5,6,7,8-tetrahydro-[1,3]dioxolo[4,5-g]isoquinolin-5-yl)-3-oxo-1,3-dihydroisobenzofuran-4-yl)oxy)propane-1-sulfonic acid]
Percent decrease in light scattering of MAP-tubulin (MAPs-rich tubulin): 32 ± 14%
IC50 (PC-3 cells [4]; Homo sapiens, PC-3, 48 h): 275 µM

SMILES: COc1ccc2c(c1OCCC[N+](C)(C)C)C(=O)O[C@@H]2[C@H]1c2c(cc3c(c2OC)OCO3)CCN1C.[Br-] [Compound 6a, 3-(((S)-5-methoxy-1-((R)-4-methoxy-6-methyl-5,6,7,8-tetrahydro-[1,3]dioxolo[4,5-g]isoquinolin-5-yl)-3-oxo-1,3-dihydroisobenzofuran-4-yl)oxy)-N,N,N-trimethylpropan-1-aminium bromide]
Percent decrease in light scattering of MAP-tubulin (MAPs-rich tubulin): 19 ± 6%

SMILES: COc1ccc2c(c1OC)C(=O)O[C@@H]2[C@H]1c2c(c(Br)c3c(c2OC)OCO3)CCN1C [Compound 2, (S)-3-((R)-9-bromo-4-methoxy-6-methyl-5,6,7,8-tetrahydro-[1,3]dioxolo[4,5-g]isoquinolin-5-yl)-6,7-dimethoxyisobenzofuran-1(3H)-one, reference compound]
IC50 (HeLa cells; Homo sapiens): 436 µM
IC50 (T24 bladder cancer cells; 48 h): 191 µM

SMILES: COc1ccc2c(c1OC)C(=O)O[C@@H]2[C@H]1c2c(c(NCCCS(=O)(=O)O)c3c(c2OC)OCO3)CCN1C [Compound 4c, 3-(((R)-5-((S)-4,5-dimethoxy-3-oxo-1,3-dihydroisobenzofuran-1-yl)-4-methoxy-6-methyl-5,6,7,8-tetrahydro-[1,3]dioxolo[4,5-g]isoquinolin-9-yl)amino)propane-1-sulfonic acid]
Percent decrease in light scattering of MAP-tubulin (MAPs-rich tubulin): 27 ± 10%

SMILES: COc1ccc2c(c1OC)C(=O)O[C@@H]2[C@H]1c2c(c(NCCCCS(=O)(=O)O)c3c(c2OC)OCO3)CCN1C [Compound 4b, 4-(((R)-5-((S)-4,5-dimethoxy-3-oxo-1,3-dihydroisobenzofuran-1-yl)-4-methoxy-6-methyl-5,6,7,8-tetrahydro-[1,3]dioxolo[4,5-g]isoquinolin-9-yl)amino)butane-1-sulfonic acid]
Percent decrease in light scattering of MAP-tubulin (MAPs-rich tubulin): 30 ± 9%
IC50 (PC-3 cells [4]; Homo sapiens, PC-3, 48 h): 490 µM

SMILES: COc1ccc2c(c1OCCCCS(=O)(=O)O)C(=O)O[C@@H]2[C@H]1c2c(cc3c(c2OC)OCO3)CCN1C [Compound 6b, 4-(((S)-5-methoxy-1-((R)-4-methoxy-6-methyl-5,6,7,8-tetrahydro-[1,3]dioxolo[4,5-g]isoquinolin-5-yl)-3-oxo-1,3-dihydroisobenzofuran-4-yl)oxy)butane-1-sulfonic acid]
AUC(0-t) [1, 8]: 198 ng·h/mL
C0 [1, 8]: 502 ng/mL
Vd [1, 8]: 9.53 L/kg
clearance [1, 8]: 369 mL/min/kg
half-life [1, 8]: 37.8 min
IC50 (MIA PaCa-2 cells; Homo sapiens, MIA PaCa-2, 48 h): 30 µM
Percent decrease in light scattering of MAP-tubulin (MAPs-rich tubulin): 74 ± 13%
change in GTPase activity of MAPs-rich tubulin (MAPs rich tubulin): increased significantly
IC50 (HeLa cells; Homo sapiens): 66 µM
spindle / mitotic phenotype (PC-3 cells [2]): induced a multipolar phenotype
change in GTPase activity of pure tubulin (pure tubulin [5]): did not change significantly
AUC(0-t) [3, 9]: 611 ng·h/mL
Tmax [3, 9]: 4.8 min
bioavailability [3, 9]: 27%
Cmax ([3]; oral gavage 50 mg/kg, CD-1 mice, plasma, 50 mg/kg): 2970 ± 60 ng/mL
IC50 (PC-3 cells [4]; Homo sapiens, PC-3, 48 h): 19 µM
IC50 (T24 bladder cancer cells; 48 h): 3.3 µM
% Decrease in light scattering of pure tubulin (pure tubulin [6]; 10 µM compound): 14±6%
% Decrease in light scattering of pure tubulin (pure tubulin [6]; 25 µM compound): 25±7.6%
% Decrease in light scattering of pure tubulin (pure tubulin [6]; 50 µM compound): 35±7.2%

SMILES: COc1ccc2c(c1OCCC[N+](C)(C)C)C(=O)O[C@@H]2[C@H]1c2c(c(Br)c3c(c2OC)OCO3)CCN1C.[Br-] [Compound 8a, 3-(((S)-1-((R)-9-bromo-4-methoxy-6-methyl-5,6,7,8-tetrahydro-[1,3]dioxolo[4,5-g]isoquin-olin-5-yl)-5-methoxy-3-oxo-1,3-dihydroisobenzofuran-4-yl)oxy)-N,N,N-trimethylpropan-1-aminium bromide]
Percent decrease in light scattering of MAP-tubulin (MAPs-rich tubulin): 30 ± 12%

SMILES: COc1ccc2c(c1OC)C(=O)O[C@@H]2[C@H]1c2c(cc3c(c2OC)OCO3)CCN1C [Compound 1, Noscapine, reference compound]
AUC(0-t) [1, 8]: 479 ng·h/mL
C0 [1, 8]: 1210 ng/mL
Vd [1, 8]: 4.55 L/kg
clearance [1, 8]: 174 mL/min/kg
half-life [1, 8]: 23.4 min
IC50 (MIA PaCa-2 cells; Homo sapiens, MIA PaCa-2, 48 h): 105 µM
Percent decrease in light scattering of MAP-tubulin (MAPs-rich tubulin): 11 ± 4%
change in GTPase activity of MAPs-rich tubulin (MAPs rich tubulin): remained almost unchanged
IC50 (HeLa cells; Homo sapiens): 436 µM
AUC(0-t) [3, 9]: 603 ng·h/mL
Tmax [3, 9]: 4.8 min
bioavailability [3, 9]: 13%
Cmax ([3]; oral gavage 50 mg/kg, CD-1 mice, plasma, listed as Nos, 50 mg/kg): 1156 ± 19 ng/mL
IC50 (PC-3 cells [4]; Homo sapiens, PC-3, 48 h): 100 µM
IC50 (T24 bladder cancer cells; 48 h): 83 µM
% Decrease in light scattering of pure tubulin (pure tubulin [6]; 10 µM compound): 5±1.5%
% Decrease in light scattering of pure tubulin (pure tubulin [6]; 25 µM compound): 9±2.6%
% Decrease in light scattering of pure tubulin (pure tubulin [6]; 50 µM compound): 13±2.9%
